In ChEMBL document CHEMBL4261634, “Design and optimization of 2,3-dihydrobenzo[b][1,4]dioxine propanoic acids as novel GPR40 agonists with improved pharmacokinetic and safety profiles” (Bioorg Med Chem, 2018):
The source made the active and inactive calls. No cut-off for these calls is given here.

What was measured:
[1] = target: T1, Free fatty acid receptor 1 (Homo sapiens, UniProt O14842); test: Agonist activity at human GPR40 expressed in human HEK293 cells assessed as increase in intracellular calcium flux after 10 mins by fluorescence assay; format: functional, cell-based
T1 sequence (O14842 whole entry): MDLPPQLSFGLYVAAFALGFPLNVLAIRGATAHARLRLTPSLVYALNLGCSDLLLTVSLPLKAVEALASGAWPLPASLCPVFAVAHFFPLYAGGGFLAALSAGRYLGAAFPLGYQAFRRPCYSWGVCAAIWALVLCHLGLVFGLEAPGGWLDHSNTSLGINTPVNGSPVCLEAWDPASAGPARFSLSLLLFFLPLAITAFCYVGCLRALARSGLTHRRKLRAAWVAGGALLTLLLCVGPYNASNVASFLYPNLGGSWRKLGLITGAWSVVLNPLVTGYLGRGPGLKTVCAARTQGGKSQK
Summary of the method: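 Human GPR40 activity read by calcium mobilization to give EC50. Mean ± SD, n = 3.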

[2] = target: T1, Free fatty acid receptor 1; test: Agonist activity at human GPR40 expressed in human HEK293 cells assessed as increase in intracellular calcium flux after 10 mins by fluorescence assay relative to linoleic acid; format: functional, cell-based
Summary of the method: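 Human GPR40 activity read by calcium mobilization to give EC50. Emax expressed relative to linoleic acid as 100%. Mean ± SD, n = 3.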

Rattus norvegicus [3] = test: Antidiabetic activity in Sprague-Dawley rat assessed as reduction in blood glucose excursion at 10 mg/kg, po administered 60 mins prior to glucose challenge by OGTT; format: functional, organism-based
Summary of the method: (§1)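 OGTT in SD rats: compound given orally 60 min before a 3.0 g/kg glucose challenge. Blood glucose followed over time, and AUC0-60min or AUC0-120min calculated versus vehicle group. Mean ± SD, n = 8.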

Rattus norvegicus [4] = test: Antidiabetic activity in Sprague-Dawley rat assessed as reduction in blood glucose AUC (0 to 60 mins) at 10 mg/kg, po administered 60 mins prior to glucose challenge by OGTT; format: functional, organism-based; summary of the method: as §1
Rattus norvegicus [5] = test: Antidiabetic activity in Sprague-Dawley rat assessed as reduction in blood glucose AUC (0 to 120 mins) at 10 mg/kg, po administered 60 mins prior to glucose challenge by OGTT; format: functional, organism-based; summary of the method: as §1
[6] = Cmax in Sprague-Dawley rat at 10 mg/kg, po by LC-ESI-MS analysis; format: ADME, organism-based; design: dose 10 mg/kg, route oral; conditions: in vivo
Summary of the method: (§2)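 SD rats dosed orally (3 or 10 mg/kg) or by intravenous injection (1 mg/kg). Plasma PK parameters derived per route: Cmax, AUC0-t, Tmax, t1/2 and F after oral dosing; CL, AUC0-t, MRT, t1/2 and Vdss after iv dosing. Mean ± SD from three independent experiments (n = 3).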

[7] = AUC (0 to t) in Sprague-Dawley rat at 10 mg/kg, po by LC-ESI-MS analysis; format: ADME, organism-based; conditions: in vivo; summary of the method: as §2
[8] = Tmax in Sprague-Dawley rat at 10 mg/kg, po by LC-ESI-MS analysis; format: ADME, organism-based; conditions: in vivo; summary of the method: as §2
[9] = Elimination half life in Sprague-Dawley rat at 10 mg/kg, po by LC-ESI-MS analysis; format: ADME, organism-based; conditions: in vivo, read-out: beta t1/2 (converted); summary of the method: as §2
[10] = target: ATP-binding cassette sub-family C member 2 (Homo sapiens, UniProt Q92887); test: Inhibition of human MRP2
Sequence of ATP-binding cassette sub-family C member 2 (Q92887 whole entry): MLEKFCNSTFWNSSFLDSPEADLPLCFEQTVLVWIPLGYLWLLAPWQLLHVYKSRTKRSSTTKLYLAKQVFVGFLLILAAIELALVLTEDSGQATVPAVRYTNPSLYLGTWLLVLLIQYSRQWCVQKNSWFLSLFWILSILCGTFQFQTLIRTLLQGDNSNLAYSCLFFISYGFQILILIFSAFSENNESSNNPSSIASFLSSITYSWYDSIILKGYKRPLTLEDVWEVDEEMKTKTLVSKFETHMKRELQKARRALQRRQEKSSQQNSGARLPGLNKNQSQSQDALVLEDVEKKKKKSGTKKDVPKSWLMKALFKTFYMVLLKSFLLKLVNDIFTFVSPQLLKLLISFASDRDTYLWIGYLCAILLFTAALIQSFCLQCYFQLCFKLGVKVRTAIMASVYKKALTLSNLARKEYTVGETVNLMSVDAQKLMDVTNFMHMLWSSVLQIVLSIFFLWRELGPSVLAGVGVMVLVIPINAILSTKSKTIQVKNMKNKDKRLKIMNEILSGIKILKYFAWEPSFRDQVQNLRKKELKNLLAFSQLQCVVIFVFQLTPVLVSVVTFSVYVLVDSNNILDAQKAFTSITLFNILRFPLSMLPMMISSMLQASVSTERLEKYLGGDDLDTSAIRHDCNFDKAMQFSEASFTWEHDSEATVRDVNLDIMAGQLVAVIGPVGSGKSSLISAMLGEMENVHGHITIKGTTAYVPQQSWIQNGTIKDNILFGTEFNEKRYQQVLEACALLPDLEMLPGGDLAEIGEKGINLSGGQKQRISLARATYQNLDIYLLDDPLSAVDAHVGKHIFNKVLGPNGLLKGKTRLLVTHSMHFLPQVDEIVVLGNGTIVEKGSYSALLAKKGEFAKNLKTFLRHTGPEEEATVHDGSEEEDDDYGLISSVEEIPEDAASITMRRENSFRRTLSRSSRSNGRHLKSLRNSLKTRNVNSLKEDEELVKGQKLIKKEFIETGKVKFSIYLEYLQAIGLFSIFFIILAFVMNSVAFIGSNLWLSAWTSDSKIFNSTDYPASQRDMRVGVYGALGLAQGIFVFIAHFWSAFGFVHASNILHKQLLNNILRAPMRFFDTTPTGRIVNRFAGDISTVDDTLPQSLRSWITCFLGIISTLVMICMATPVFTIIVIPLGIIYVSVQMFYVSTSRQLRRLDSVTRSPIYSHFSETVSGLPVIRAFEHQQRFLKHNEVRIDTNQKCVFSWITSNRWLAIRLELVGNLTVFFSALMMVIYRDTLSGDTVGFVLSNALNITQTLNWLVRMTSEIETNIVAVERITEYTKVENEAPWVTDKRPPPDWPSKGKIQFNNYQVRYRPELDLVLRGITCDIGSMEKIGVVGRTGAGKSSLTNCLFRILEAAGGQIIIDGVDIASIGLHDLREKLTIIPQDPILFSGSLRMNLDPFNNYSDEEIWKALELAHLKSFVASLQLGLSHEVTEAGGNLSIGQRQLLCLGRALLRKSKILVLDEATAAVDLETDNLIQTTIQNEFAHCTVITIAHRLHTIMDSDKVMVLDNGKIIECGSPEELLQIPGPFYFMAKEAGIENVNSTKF

[11] = target: T2, Solute carrier organic anion transporter family member 1B1 (Homo sapiens, UniProt Q9Y6L6); test: Inhibition of human […]
T2 sequence (Q9Y6L6 whole entry): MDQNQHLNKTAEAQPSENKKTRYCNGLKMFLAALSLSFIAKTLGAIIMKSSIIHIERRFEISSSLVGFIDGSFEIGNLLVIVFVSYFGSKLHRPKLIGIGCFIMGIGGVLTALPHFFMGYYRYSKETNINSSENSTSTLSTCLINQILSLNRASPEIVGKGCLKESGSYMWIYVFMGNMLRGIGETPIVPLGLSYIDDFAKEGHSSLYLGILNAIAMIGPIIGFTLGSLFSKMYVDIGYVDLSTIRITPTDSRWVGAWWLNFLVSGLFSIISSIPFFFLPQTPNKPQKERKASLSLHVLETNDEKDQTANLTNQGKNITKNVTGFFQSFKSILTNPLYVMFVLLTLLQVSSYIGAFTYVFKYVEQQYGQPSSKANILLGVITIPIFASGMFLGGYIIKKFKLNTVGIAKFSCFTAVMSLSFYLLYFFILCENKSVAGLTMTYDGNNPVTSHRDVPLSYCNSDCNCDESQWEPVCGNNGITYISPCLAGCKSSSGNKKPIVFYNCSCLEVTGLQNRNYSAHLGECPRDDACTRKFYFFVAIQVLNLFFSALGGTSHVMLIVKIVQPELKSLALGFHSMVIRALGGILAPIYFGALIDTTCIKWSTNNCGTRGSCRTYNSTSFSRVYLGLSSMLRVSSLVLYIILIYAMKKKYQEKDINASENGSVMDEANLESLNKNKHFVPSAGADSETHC

[12] = target: T3, Solute carrier organic anion transporter family member 1B3 (Homo sapiens, UniProt Q9NPD5); test: Inhibition of human OATP1B3; format: ADME
T3 sequence (Q9NPD5 whole entry): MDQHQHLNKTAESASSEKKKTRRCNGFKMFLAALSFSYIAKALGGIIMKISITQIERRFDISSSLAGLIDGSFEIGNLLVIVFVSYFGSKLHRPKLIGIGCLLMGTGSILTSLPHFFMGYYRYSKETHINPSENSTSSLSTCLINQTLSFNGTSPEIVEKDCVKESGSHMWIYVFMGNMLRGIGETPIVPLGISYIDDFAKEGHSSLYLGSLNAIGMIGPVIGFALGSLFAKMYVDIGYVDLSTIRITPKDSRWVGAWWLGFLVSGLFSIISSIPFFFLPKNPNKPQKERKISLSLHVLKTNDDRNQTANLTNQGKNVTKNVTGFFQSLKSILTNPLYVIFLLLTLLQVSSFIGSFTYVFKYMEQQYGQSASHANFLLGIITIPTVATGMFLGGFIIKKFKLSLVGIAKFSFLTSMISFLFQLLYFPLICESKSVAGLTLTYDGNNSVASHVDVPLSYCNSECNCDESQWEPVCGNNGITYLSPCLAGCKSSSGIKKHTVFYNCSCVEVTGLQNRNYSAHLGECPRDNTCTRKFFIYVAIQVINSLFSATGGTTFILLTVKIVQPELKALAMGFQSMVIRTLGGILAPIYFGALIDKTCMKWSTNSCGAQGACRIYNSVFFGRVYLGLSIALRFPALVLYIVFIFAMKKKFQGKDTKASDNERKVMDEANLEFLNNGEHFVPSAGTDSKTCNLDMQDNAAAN

Hepatocyte = test: Toxicity in sandwich-cultured Sprague-Dawley rat hepatocytes assessed as inhibition of hepatobiliary transport by measuring biliary excretion index at 20 to 40 uM after 15 mins in presence of d8-TCA by LC-MS/MS analysis; format: cell-based; conditions: 0.25 h
Summary of the method: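 Sandwich-cultured rat hepatocytes incubated with compound and d8-TCA in standard (Ca2+-containing) or Ca2+-free buffer. Cellular d8-TCA measured, and the biliary excretion index calculated as the fraction of accumulated bile acid excreted into bile. Mean of three independent experiments.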

Rattus norvegicus [13] = test: Antidiabetic activity in Sprague-Dawley rat assessed as reduction in blood glucose excursion at 10 to 20 mg/kg, po administered 60 mins prior to glucose challenge by OGTT; format: functional, organism-based; summary of the method: as §1
Rattus norvegicus [14] = test: Antidiabetic activity in Sprague-Dawley rat assessed as reduction in blood glucose AUC (0 to 60 mins) at 10 to 20 mg/kg, po administered 60 mins prior to glucose challenge by OGTT; format: functional, organism-based; summary of the method: as §1
Rattus norvegicus [15] = test: Antidiabetic activity in Sprague-Dawley rat assessed as reduction in blood glucose AUC (0 to 120 mins) at 10 to 20 mg/kg, po administered 60 mins prior to glucose challenge by OGTT; format: functional, organism-based; summary of the method: as §1

SMILES	EC50 [1] [nM]	Emax [2] [%]	further results
CC#C[C@@H](CC(=O)O)c1ccc(OC[C@H]2COc3ccc(C(=O)N(C)C)cc3O2)cc1	> 30000	32	
CC#C[C@@H](CC(=O)O)c1ccc(OC[C@H]2COc3ccc(OC(C)C)cc3O2)cc1	280	90	
CC#CC(CC(=O)O)c1ccc(OCC2COc3ccc(Cl)cc3O2)cc1 (centres undefined)	100	104	
Cn1nncc1C(CC(=O)O)c1ccc(OCC2COc3ccc(Cl)cc3O2)cc1 (centres undefined)	3870	70	
CC#C[C@@H](CC(=O)O)c1ccc(OC[C@H]2COc3ccc(C(C)=O)cc3O2)cc1	> 30000	51	
CC#C[C@@H](CC(=O)O)c1ccc(OC[C@H]2COc3ccc(CO)cc3O2)cc1	> 30000	42	
COc1ccc2c(c1)OC(COc1ccc(CCC(=O)O)c(F)c1)CO2 (centres undefined)	1470	80	
Cn1cncc1C(CC(=O)O)c1ccc(OCC2COc3ccc(Cl)cc3O2)cc1 (centres undefined)	3060	62	
CC#C[C@@H](CC(=O)O)c1ccc(OC[C@H]2COc3ccc(OC(F)(F)F)cc3O2)cc1	700	73	
CC#C[C@@H](CC(=O)O)c1ccc(OC[C@H]2COc3ccc(S(C)(=O)=O)cc3O2)cc1	27200	55	
O=C(O)CCc1ccc(OCC2COc3ccc(Br)cc3O2)cc1F (centres undefined)	2240	81	
CC#C[C@@H](CC(=O)O)c1ccc(OC[C@H]2COc3cc(Br)c(Cl)cc3O2)cc1	200	82	
CS(=O)(=O)CCCOc1ccc2c(c1)OC(COc1ccc(CCC(=O)O)c(F)c1)CC2 (centres undefined)	36300	38	
Cc1cc(OCCCS(C)(=O)=O)cc(C)c1-c1cccc(COc2ccc3c(c2)OC[C@H]3CC(=O)O)c1			Activity (Rattus norvegicus [3]): Active; Activity (Rattus norvegicus [4]): Active; Activity (Rattus norvegicus [5]): Active; Cmax [6]: 19400 ng/mL; AUC(0-t) [7]: 137 µg·h/mL; Tmax [8]: 3.5 h; half-life [9]: 3.94 h; IC50 [10]: 2410 nM; IC50 [11]: 2280 nM; IC50 [12]: 11200 nM; Activity (Hepatocyte): Toxic
CC#C[C@H](CC(=O)O)c1ccc(OC[C@H]2COc3ccc(Cl)cc3O2)cc1	3400	47	
O=C(O)CC(c1ccncc1)c1ccc(OCC2COc3ccc(Cl)cc3O2)cc1 (centres undefined)	1170	62	
O=C(O)CCc1ccc(NCC2COc3ccc(Cl)cc3O2)cc1F (centres undefined)	13600	69	
CC#C[C@@H](CC(=O)O)c1ccc(OC[C@H]2COc3ccc(C)cc3O2)cc1	120	78	Activity (Rattus norvegicus [13]): Active; Activity (Rattus norvegicus [14]): Active; Activity (Rattus norvegicus [15]): Active; Cmax [6]: 23700 ng/mL; AUC(0-t) [7]: 65.2 µg·h/mL; Tmax [8]: 0.417 h; half-life [9]: 1.79 h
CC#C[C@@H](CC(=O)O)c1ccc(OC[C@H]2COc3ccc(C(=O)N4CCOCC4)cc3O2)cc1	> 50000	33	
COc1ccc2c(c1)OC(COc1ccc(CCC(=O)O)c(F)c1)CC2 (centres undefined)	2110	58	
CC#C[C@@H](CC(=O)O)c1ccc(OC[C@H]2COc3ccccc3O2)cc1	90	70	Activity (Rattus norvegicus [13]): Active; Activity (Rattus norvegicus [14]): Active; Activity (Rattus norvegicus [15]): Active; Cmax [6]: 36700 ng/mL; AUC(0-t) [7]: 275 µg·h/mL; Tmax [8]: 1.17 h; half-life [9]: 3.14 h

SMILES	EC50 [1] [nM]	Emax [2] [%]	further results
CCOC(CC(=O)O)c1ccc(OCC2COc3ccc(Cl)cc3O2)cc1 (centres undefined)	640	46	
CC#C[C@@H](CC(=O)O)c1ccc(OC[C@H]2COc3cccc(Cl)c3O2)cc1	520	95	
CC#C[C@@H](CC(=O)O)c1ccc(OC[C@H]2COc3c(Cl)cccc3O2)cc1	170	81	
O=C(O)CCc1ccc(OCC2COc3cc(Br)ccc3O2)cc1F (centres undefined)	980	67	
O=C(O)CC1(c2ccc(OCC3COc4ccc(Cl)cc4O3)cc2)COC1 (centres undefined)	8060	66	
O=C(O)CC(c1ccc(F)cc1)c1ccc(OCC2COc3ccc(Cl)cc3O2)cc1 (centres undefined)	4310	83	
CC#C[C@@H](CC(=O)O)c1ccc(OC[C@H]2COc3cc(Cl)ccc3O2)cc1	110	80	
CCCCC/C=C\C/C=C\CCCCCCCC(=O)O [LINOLEIC ACID]	4800		
CC#C[C@H](CC(=O)O)c1ccc(OC[C@@H]2COc3ccc(Cl)cc3O2)cc1	5040	41	
CC#C[C@@H](CC(=O)O)c1ccc(OC[C@H]2COc3ccc(Br)cc3O2)cc1	210	69	
CC#C[C@@H](CC(=O)O)c1ccc(OC[C@H]2COc3ccc(OC)cc3O2)cc1	130	91	
CC#C[C@@H](CC(=O)O)c1ccc(OC[C@@H]2COc3ccc(Cl)cc3O2)cc1	260	65	
CC#C[C@@H](CC(=O)O)c1ccc(OC[C@H]2COc3ccc(F)cc3O2)cc1	210	86	
Cn1ccnc1C(CC(=O)O)c1ccc(OCC2COc3ccc(Cl)cc3O2)cc1 (centres undefined)	5880	68	
O=C(O)CCc1ccc(OCC2COc3ccc(Cl)cc3O2)cc1F (centres undefined)	830	50	
CC#C[C@@H](CC(=O)O)c1ccc(OC[C@H]2COc3cc(F)c(Cl)cc3O2)cc1	210	46	
O=C(O)CC(c1ccc(OCC2COc3ccc(Cl)cc3O2)cc1)c1cnco1 (centres undefined)	1030	63	
CC#C[C@@H](CC(=O)O)c1ccc(OC[C@H]2COc3ccc(C#N)cc3O2)cc1	2100	60	
CC#C[C@@H](CC(=O)O)c1ccc(OC[C@H]2COc3cc(Cl)c(Cl)cc3O2)cc1	150	33	
COCCOc1ccc2c(c1)OC(COc1ccc(CCC(=O)O)c(F)c1)CC2 (centres undefined)	2370	36	
